Reference: ChEMBL document CHEMBL3784974, “Design and Structural Characterization of Potent and Selective Inhibitors of Phosphatidylinositol 4 Kinase IIIβ” (J Med Chem, 2016)

Legend:
[1] = Inhibition of GST-tagged recombinant human full length PI4K3beta expressed in insect cells preincubated for 15 mins followed by addition of cold ATP/gamma32P-ATP measured after 30 mins in presence of MgCl2
In short: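 Membrane-capture radiometric assay. Purchased enzyme, final 2.5 nM. Enzyme preincubated 15 min with inhibitor (diluted in 10% DMSO), then 30 min reaction. Final: 20 mM Bis-Tris propane pH 7.5, 10 mM MgCl2, 0.075 mM Triton X-100, 0.5 mM EGTA, 1 mM DTT, 100 µM PI in PI:DOPS:DOPC, 500 ng/µL BSA, 2% DMSO, 10 µM ATP, 1 uCi γ32P-ATP. Product spotted on nitrocellulose, washed in 1M NaCl/1% phosphoric acid, phosphorimaged.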

[2] = Inhibition of N-terminal flag-tagged recombinant human full length PI4K3alpha expressed in baculovirus infected Sf21 insect cells preincubated for 15 mins followed by addition of cold ATP/gamma32P-ATP measured after 25 mins
In short: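 Purchased PI4KIIIα at 1.2 nM; 15 min inhibitor preincubation, 25 min reaction in 20 mM Bis-Tris propane pH 7.5, 10 mM MgCl2, 0.075 mM Triton X-100, 0.5 mM EGTA, 1 mM DTT, 100 µM PI (PI:DOPS:DOPC), 500 ng/µL BSA, 2% DMSO, 10 µM ATP, 2 uCi γ32P-ATP. Radiolabel captured on nitrocellulose, phosphorimaged.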

[3] = Cytotoxicity against human Huh7.5 cells after 3 days by presto blue assay; type: cell-based, Huh-7
In short: (§1)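 Huh7.5 cells stably infected with J6/JFH1-GLuc, kept in DMEM/10% FBS, glutamine, NEAA, pen/strep at 37 °C, 5% CO2. 10,000 cells/well; serially diluted compound added 1 h after plating; 3-day incubation. Replication read as Gaussia luciferase activity in supernatant; viability by Presto Blue.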

[4] = biological target: Phosphatidylinositol 4-kinase type 2-alpha (Homo sapiens) (UniProt Q9BTU6); experiment: Inhibition of flag-tagged recombinant PI4K2alpha (unknown origin) transfected in HEK293T cells upto 20 uM preincubated for 15 mins followed by addition of cold ATP/gamma32P-ATP measured after 25 mins; type: cell-based; conditions: HEK-293T
Chain of Phosphatidylinositol 4-kinase type 2-alpha (Homo sapiens) (Q9BTU6 whole entry): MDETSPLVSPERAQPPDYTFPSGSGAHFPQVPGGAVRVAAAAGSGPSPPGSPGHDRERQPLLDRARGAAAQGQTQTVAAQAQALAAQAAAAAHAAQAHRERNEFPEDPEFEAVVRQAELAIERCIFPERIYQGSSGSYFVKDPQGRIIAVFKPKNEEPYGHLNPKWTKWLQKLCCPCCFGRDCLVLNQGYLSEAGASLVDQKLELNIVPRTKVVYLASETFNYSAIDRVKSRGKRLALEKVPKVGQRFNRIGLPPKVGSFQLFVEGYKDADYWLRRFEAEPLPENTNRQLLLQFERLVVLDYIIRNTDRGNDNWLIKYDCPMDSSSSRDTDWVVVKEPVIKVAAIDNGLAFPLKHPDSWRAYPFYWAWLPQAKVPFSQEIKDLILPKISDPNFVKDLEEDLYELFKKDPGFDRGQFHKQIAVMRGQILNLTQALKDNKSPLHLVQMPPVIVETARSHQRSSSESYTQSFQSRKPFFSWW
In short: (§2)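 Enzymes cloned from DNASU plasmids, FLAG-tagged, transfected into HEK293T and FLAG-immunoprecipitated, eluted with FLAG peptide. 15 min inhibitor preincubation, 25 min reaction in 20 mM Bis-Tris propane pH 7.5, 10 mM MgCl2, 0.075 mM Triton X-100, 0.5 mM EGTA, 1 mM DTT, 100 µM PI, 500 ng/µL BSA, 2% DMSO, 10 µM ATP, 2 uCi γ32P-ATP; phosphorimaging.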

[5] = biological target: Phosphatidylinositol 4,5-bisphosphate 3-kinase catalytic subunit gamma isoform (Homo sapiens, UniProt P48736); experiment: Inhibition of histidine-tagged recombinant human full length PI3Kgamma expressed in insect cells preincubated for 15 mins followed by addition of cold ATP/gamma32P-ATP measured after 15 mins in presence of MgCl2
Chain of Phosphatidylinositol 4,5-bisphosphate 3-kinase catalytic subunit gamma isoform (P48736 whole entry, canonical isoform): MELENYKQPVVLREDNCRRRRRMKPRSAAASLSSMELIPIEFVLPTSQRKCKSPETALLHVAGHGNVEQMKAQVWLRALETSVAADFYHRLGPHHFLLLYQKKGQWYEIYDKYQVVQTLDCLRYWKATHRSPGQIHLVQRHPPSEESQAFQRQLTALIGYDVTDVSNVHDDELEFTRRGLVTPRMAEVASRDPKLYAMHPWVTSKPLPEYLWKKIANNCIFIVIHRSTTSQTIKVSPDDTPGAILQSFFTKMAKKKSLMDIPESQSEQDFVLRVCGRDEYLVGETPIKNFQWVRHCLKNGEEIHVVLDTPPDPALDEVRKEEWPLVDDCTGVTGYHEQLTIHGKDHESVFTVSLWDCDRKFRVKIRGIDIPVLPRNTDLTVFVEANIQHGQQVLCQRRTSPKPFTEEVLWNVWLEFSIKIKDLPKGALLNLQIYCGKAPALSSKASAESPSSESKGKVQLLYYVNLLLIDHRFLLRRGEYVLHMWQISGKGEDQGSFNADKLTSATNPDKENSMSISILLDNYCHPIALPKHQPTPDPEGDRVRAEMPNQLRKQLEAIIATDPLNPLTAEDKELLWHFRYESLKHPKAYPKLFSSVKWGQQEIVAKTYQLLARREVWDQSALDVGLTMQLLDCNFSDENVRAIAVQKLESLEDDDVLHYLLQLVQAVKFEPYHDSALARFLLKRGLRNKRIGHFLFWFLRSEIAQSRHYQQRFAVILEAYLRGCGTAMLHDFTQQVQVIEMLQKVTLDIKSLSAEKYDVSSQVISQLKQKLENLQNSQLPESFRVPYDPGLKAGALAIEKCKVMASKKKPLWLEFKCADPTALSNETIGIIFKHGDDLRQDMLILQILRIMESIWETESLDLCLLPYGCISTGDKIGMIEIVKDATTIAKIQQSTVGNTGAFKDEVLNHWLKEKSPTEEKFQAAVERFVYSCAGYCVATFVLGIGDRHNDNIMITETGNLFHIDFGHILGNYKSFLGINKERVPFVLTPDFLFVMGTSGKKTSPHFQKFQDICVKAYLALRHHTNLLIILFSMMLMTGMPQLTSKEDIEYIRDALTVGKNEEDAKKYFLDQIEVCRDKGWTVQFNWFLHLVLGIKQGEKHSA

Hepatitis C virus = experiment: Antiviral activity against HCV genotype 2a J6/JFH1 infected in human Huh7.5 cells after 3 days by gaussia luciferase assay; type: functional, organism-based, Hepacivirus hominis; conditions: subtype 2a J6/JFH1, Huh-7, 72 h; in short: as §1
[6] = biological target: T1, Phosphatidylinositol 4,5-bisphosphate 3-kinase catalytic subunit delta isoform (Homo sapiens, UniProt O00329); experiment: Inhibition of histidine-tagged recombinant human full length PI3Kdelta expressed in baculovirus preincubated for 15 mins followed by addition of cold ATP/gamma32P-ATP measured after 20 mins in presence of MgCl2
T1 sequence (O00329 whole entry): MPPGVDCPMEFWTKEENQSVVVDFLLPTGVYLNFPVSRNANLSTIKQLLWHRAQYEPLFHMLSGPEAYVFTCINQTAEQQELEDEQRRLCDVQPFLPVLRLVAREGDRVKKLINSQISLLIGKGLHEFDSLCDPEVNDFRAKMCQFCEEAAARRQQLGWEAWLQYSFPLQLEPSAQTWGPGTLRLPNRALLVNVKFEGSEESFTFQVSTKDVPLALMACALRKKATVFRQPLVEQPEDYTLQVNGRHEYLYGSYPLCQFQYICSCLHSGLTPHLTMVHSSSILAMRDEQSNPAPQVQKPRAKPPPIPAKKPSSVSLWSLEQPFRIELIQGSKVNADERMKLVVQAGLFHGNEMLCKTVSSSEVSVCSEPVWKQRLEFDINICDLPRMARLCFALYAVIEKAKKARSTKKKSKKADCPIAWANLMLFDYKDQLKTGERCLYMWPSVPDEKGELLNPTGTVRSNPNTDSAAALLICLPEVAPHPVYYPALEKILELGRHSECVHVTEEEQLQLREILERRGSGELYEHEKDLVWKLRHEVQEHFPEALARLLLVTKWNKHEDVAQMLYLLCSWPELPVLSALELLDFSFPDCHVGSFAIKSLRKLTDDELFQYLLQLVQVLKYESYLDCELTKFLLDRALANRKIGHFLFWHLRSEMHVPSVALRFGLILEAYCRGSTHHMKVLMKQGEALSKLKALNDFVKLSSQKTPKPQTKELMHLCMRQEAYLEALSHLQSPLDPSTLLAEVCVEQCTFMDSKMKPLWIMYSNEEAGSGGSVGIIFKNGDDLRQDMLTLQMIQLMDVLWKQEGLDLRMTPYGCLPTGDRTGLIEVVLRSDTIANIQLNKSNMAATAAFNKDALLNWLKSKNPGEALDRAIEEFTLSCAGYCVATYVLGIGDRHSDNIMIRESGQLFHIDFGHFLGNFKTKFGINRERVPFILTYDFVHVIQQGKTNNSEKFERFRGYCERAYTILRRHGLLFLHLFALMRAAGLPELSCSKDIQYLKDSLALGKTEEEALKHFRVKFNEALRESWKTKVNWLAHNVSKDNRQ
In short: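 Final: 50 mM HEPES pH 7.5, 100 mM NaCl, 0.03% CHAPS, 10 mM MgCl2, 1 mM EGTA, 2 mM DTT, 80 µM PIP2 (PIP2:DOPS:DOPC), 500 ng/µL BSA, 2% DMSO, 10 µM ATP, 2.5 uCi γ32P-ATP. Nitrocellulose capture, phosphorimaging.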

[7] = biological target: Phosphatidylinositol 4-kinase type 2-beta (Homo sapiens) (UniProt Q8TCG2); experiment: Inhibition of flag-tagged recombinant PI4K2beta (unknown origin) transfected in HEK293T cells upto 20 uM preincubated for 15 mins followed by addition of cold ATP/gamma32P-ATP measured after 25 mins; type: cell-based; conditions: HEK-293T; in short: as §2
Chain of Phosphatidylinositol 4-kinase type 2-beta (Homo sapiens) (Q8TCG2 whole entry): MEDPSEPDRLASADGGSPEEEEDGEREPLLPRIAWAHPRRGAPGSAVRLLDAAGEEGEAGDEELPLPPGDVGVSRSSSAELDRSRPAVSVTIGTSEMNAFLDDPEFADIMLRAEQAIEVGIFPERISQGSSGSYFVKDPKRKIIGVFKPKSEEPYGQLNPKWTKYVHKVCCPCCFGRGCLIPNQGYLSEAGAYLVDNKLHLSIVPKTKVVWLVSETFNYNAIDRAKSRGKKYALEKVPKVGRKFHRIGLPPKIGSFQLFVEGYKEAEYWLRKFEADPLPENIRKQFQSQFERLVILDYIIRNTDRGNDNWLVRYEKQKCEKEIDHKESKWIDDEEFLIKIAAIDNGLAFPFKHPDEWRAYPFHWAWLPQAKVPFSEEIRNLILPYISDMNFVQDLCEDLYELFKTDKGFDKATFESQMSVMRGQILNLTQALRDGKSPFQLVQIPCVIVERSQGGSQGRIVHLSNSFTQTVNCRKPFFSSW

[8] = biological target: Phosphatidylinositol 3-kinase catalytic subunit type 3 (Homo sapiens, UniProt Q8NEB9); experiment: Inhibition of GST-tagged recombinant human full length VPS34 expressed in baculovirus preincubated for 15 mins followed by addition of cold ATP/gamma32P-ATP measured after 1 hr in presence of MnCl2
Chain of Phosphatidylinositol 3-kinase catalytic subunit type 3 (Q8NEB9 whole entry): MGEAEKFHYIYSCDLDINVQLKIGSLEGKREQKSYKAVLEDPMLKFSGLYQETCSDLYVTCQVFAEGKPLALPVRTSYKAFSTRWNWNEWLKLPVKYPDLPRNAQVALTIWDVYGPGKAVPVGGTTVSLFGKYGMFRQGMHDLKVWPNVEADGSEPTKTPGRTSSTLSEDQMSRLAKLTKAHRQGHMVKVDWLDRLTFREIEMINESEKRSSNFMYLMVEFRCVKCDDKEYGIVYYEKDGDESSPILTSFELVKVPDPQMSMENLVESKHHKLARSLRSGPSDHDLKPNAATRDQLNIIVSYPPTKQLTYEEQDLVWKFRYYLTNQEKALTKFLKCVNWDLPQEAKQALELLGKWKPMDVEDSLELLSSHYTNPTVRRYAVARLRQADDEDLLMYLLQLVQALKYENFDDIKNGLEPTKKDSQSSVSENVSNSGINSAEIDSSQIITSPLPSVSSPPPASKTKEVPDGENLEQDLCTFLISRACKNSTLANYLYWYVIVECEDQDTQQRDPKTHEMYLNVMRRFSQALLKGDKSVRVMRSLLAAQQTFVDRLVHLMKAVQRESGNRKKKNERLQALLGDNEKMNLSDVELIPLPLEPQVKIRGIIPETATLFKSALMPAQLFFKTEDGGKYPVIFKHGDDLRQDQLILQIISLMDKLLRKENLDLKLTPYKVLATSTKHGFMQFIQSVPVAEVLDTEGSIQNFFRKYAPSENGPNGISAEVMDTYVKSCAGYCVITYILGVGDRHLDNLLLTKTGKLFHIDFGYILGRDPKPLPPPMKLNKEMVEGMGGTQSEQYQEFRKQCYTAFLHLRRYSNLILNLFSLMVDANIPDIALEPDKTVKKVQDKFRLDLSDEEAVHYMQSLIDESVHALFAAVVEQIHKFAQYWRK
In short: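 Radiometric membrane-capture assay, 10 nM purchased vps34, 15 min preincubation with inhibitor, then 1 h reaction. Final: 50 mM HEPES pH 7.5, 0.1% CHAPS, 2mM MnCl2, 1 mM EGTA, 2 mM DTT, 100 µM PI in PI:DOPS:DOPC, 500 ng/µL BSA, 2% DMSO, 10 µM ATP, 2.5 uCi γ32P-ATP; spots washed, phosphorimaged.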

Compound | IC50 [1] | IC50 [2] | CC50 at 72 h [3] | inhibition [4] | IC50 [5] | IC50 (Hepatitis C virus) | IC50 [6] | inhibition [7] | IC50 [8]
COc1ccc(-c2sc(NC(=O)C(C)(C)C)nc2C)cc1S(=O)(=O)Nc1ccc(O)cc1 | 0.0036 µM | 3 µM | 32 µM | < 20% | 20 µM | 1.3 µM | 0.72 µM | < 20% | > 20 µM
COc1ccc(-c2sc(NC(=O)C3CCCC3)nc2C)cc1S(=O)(=O)Nc1ccc(O)cc1 | 0.007 µM | 2.6 µM | 14 µM | < 50% | 1.05 µM | 0.63 µM | 0.152 µM | < 50% | > 20 µM
